Test results: ChEMBL document CHEMBL1135836, “Cyclodextrin-derived host molecules as reversal agents for the neuromuscular blocker rocuronium bromide: synthesis and structure-activity relationships” (J Med Chem, 2002)

Experiments:
Type in all cases: functional
Cavia porcellus [1] = test: In vivo reversal activity versus ~90% block by rocuronium in guinea pig
Method in brief: (§1)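 Male Dunkin-Hartley guinea pigs (600-900 g), anaesthetized ip with pentobarbitone 10 mg/kg plus urethane 1000 mg/kg, tracheotomized and ventilated. Continuous iv rocuronium infusion (~10 nmol kg-1 min-1) was raised to a steady 85-90% block. Increasing iv doses of agent were given cumulatively. ED50 = 50% recovery versus preblock twitch, by regression. Mean ± SEM of at least two experiments, or one.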

Mus musculus [2] = species on record: Mus musculus; test: In vitro reversal activity versus ~90% block by rocuronium in isolated mouse hemidiaphragm, expressed as effective conc.
Mus musculus [3] = species on record: Mus musculus; test: In vitro reversal activity versus ~90% block by rocuronium in isolated mouse hemidiaphragm, expressed as % of maximum reversal at a conc. of 360 uM
Cavia porcellus [4] = test: In vivo reversal activity versus ~90% block by rocuronium in guinea pig, expressed as % maximum reversal at 1018 umol/kg conc.; method in brief: as §1
Cavia porcellus [5] = test: In vivo reversal activity versus ~90% block by rocuronium in guinea pig, expressed as % of maximum reversal at 1.2 umol/kg conc.; method in brief: as §1
Mus musculus [6] = species on record: Mus musculus; test: In vitro reversal activity versus ~90% block by rocuronium in isolated mouse hemidiaphragm, expressed as % of maximum reversal at 3.6 uM conc.
Mus musculus [7] = species on record: Mus musculus; test: In vitro reversal activity versus ~90% block by rocuronium in isolated mouse hemidiaphragm, expressed as % of maximum reversal at 16.2 uM conc.
Cavia porcellus [8] = test: In vivo reversal activity versus ~90% block by rocuronium in guinea pig, expressed as % of maximum reversal at 2.1 umol/kg conc.
Method in brief: (§2)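 Male Dunkin-Hartley guinea pigs (600-900 g) anaesthetized ip with pentobarbitone 10 mg/kg plus urethane 1000 mg/kg, tracheotomized and artificially ventilated. Continuous iv rocuronium bromide infusion (~10 nmol kg-1 min-1) raised until steady-state twitch block of 85-90%. Increasing single iv doses of reversal agent given by a separate catheter. Max reversal is peak twitch recovery versus preblock height at highest dose tested; means ± SEM, n ≥ 2 or single experiment.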

Mus musculus [9] = species on record: Mus musculus; test: In vitro reversal activity versus ~90% block by rocuronium in isolated mouse hemidiaphragm, expressed as % of maximum reversal at 2.9 uM conc.
Cavia porcellus [10] = test: In vivo reversal activity versus ~90% block by rocuronium in guinea pig, expressed as % of maximum reversal at 1.6 umol/kg conc.; method in brief: as §1
Cavia porcellus [11] = test: In vivo reversal activity versus ~90% block by rocuronium in guinea pig, expressed as % of maximum reversal at 33.1 umol/kg conc.; method in brief: as §2
Mus musculus [12] = species on record: Mus musculus; test: In vitro reversal activity versus ~90% block by rocuronium in isolated mouse hemidiaphragm, expressed as % of maximum reversal at 10.8uM conc.
Cavia porcellus [13] = test: In vivo reversal activity versus ~90% block by rocuronium in guinea pig, expressed as % of maximum reversal at 11 umol/kg conc.; method in brief: as §1
Mus musculus [14] = species on record: Mus musculus; test: In vitro reversal activity versus ~90% block by rocuronium in isolated mouse hemidiaphragm, expressed as % of maximum reversal at 252 uM conc.
Mus musculus [15] = species on record: Mus musculus; test: In vitro reversal activity versus ~90% block by rocuronium in isolated mouse hemidiaphragm, expressed as % of maximum reversal at 144 uM conc.
Cavia porcellus [16] = test: In vivo reversal activity versus ~90% block by rocuronium in guinea pig, expressed as % of maximum reversal at 47umol/kg conc.; method in brief: as §2
Mus musculus [17] = species on record: Mus musculus; test: In vitro reversal activity versus ~90% block by rocuronium in isolated mouse hemidiaphragm, expressed as % of maximum reversal at 7.2 uM conc.
Cavia porcellus [18] = test: In vivo reversal activity versus ~90% block by rocuronium in guinea pig, expressed as % of maximum reversal at 1.7 umol/kg conc.; method in brief: as §1
Cavia porcellus [19] = test: In vivo reversal activity versus ~90% block by rocuronium in guinea pig, expressed as % of maximum reversal at 9.6 […] conc.; method in brief: as §2
Cavia porcellus [20] = test: In vivo reversal activity versus ~90% block by rocuronium in guinea pig, expressed as % of maximum reversal at 8 umol/kg conc.; method in brief: as §2
Mus musculus [21] = species on record: Mus musculus; test: In vitro reversal activity versus ~90% block by rocuronium in isolated mouse hemidiaphragm, expressed as % of maximum reversal at 180 uM conc.
Felis catus [22] = test: Percent increase in contraction of nictitating membrane in anesthetized cat (dosed with standard combination of neostigmin (24.3 umol/kg) + atropine 15 umol/kg)
Felis catus [23] = test: Percent of maximum change of HR in anesthetized cat (dosed with standard combination of neostigmin (24.3 umol/kg) + atropine 15 umol/kg)
Felis catus [24] = test: Percent of maximum change in BP in anesthetized cat (dosed with standard combination of neostigmin (24.3 umol/kg) + atropine 15 umol/kg)
Felis catus [25] = test: Percent of maximum change of decrease in HR (bpm) by vagal stimulation in anesthetized cat (dosed with standard combination of neostigmin (24.3 umol/kg) + atropine 15 umol/kg)

## OCC1O[C@@H]2O[C@@H]3C(CO)O[C@H](O[C@@H]4C(CO)O[C@H](O[C@@H]5C(CO)O[C@H](O[C@@H]6C(CO)O[C@H](O[C@@H]7C(CO)O[C@H](O[C@H]1C(O)C2O)C(O)C7O)C(O)C6O)C(O)C5O)C(O)C4O)C(O)C3O (some centres undefined)
Cavia porcellus [1]
  ED50: 1580 µmol/kg
Mus musculus [2]
  EC50: > 360 µM
Mus musculus [3]
  Max reversal: 9.7%
Cavia porcellus [4]
  Max reversal: 6.4%

## OC1C(O)[C@@H]2O[C@H]3OC(CSCCCc4nn[n-]n4)[C@@H](O[C@H]4OC(CSCCCc5nn[n-]n5)[C@@H](O[C@H]5OC(CSCCCc6nn[n-]n6)[C@@H](O[C@H]6OC(CSCCCc7nn[n-]n7)[C@@H](O[C@H]7OC(CSCCCc8nn[n-]n8)[C@@H](O[C@H]8OC(CSCCCc9nn[n-]n9)[C@@H](O[C@H]9OC(CSCCCc%10nn[n-]n%10)[C@@H](O[C@H]1OC2CSCCCc1nn[n-]n1)C(O)C9O)C(O)C8O)C(O)C7O)C(O)C6O)C(O)C5O)C(O)C4O)C(O)C3O.[Na+].[Na+].[Na+].[Na+].[Na+].[Na+].[Na+].[Na+] (some centres undefined)
Cavia porcellus [1]
  ED50: 0.22 µmol/kg
Mus musculus [2]
  EC50: 0.6 µM
Cavia porcellus [5]
  Max reversal: 109%
Mus musculus [6]
  Max reversal: 89.9%

## O=C(O)CCOCCSCC1O[C@@H]2O[C@@H]3C(CSCCOCCO)O[C@H](O[C@@H]4C(CSCCOCCO)O[C@H](O[C@@H]5C(CSCCOCCO)O[C@H](O[C@@H]6C(CSCCOCCO)O[C@H](O[C@@H]7C(CSCCOCCO)O[C@H](O[C@@H]8C(CSCCOCCO)O[C@H](O[C@@H]9C(CSCCOCCO)O[C@H](O[C@H]1C(O)C2O)C(O)C9O)C(O)C8O)C(O)C7O)C(O)C6O)C(O)C5O)C(O)C4O)C(O)C3O (some centres undefined)
Cavia porcellus [1]
  ED50: 0.47 µmol/kg
Mus musculus [2]
  EC50: 9.1 µM
Mus musculus [7]
  Max reversal: 66.1%
Cavia porcellus [8]
  Max reversal: 92.2%

## O=C([O-])Cc1ccc(SCC2O[C@@H]3O[C@@H]4C(CSc5ccc(CC(=O)[O-])cc5)O[C@H](O[C@@H]5C(CSc6ccc(CC(=O)[O-])cc6)O[C@H](O[C@@H]6C(CSc7ccc(CC(=O)[O-])cc7)O[C@H](O[C@@H]7C(CSc8ccc(CC(=O)[O-])cc8)O[C@H](O[C@@H]8C(CSc9ccc(CC(=O)[O-])cc9)O[C@H](O[C@@H]9C(CSc%10ccc(CC(=O)[O-])cc%10)O[C@H](O[C@@H]%10C(CSc%11ccc(CC(=O)[O-])cc%11)O[C@H](O[C@H]2C(O)C3O)C(O)C%10O)C(O)C9O)C(O)C8O)C(O)C7O)C(O)C6O)C(O)C5O)C(O)C4O)cc1.[Na+].[Na+].[Na+].[Na+].[Na+].[Na+].[Na+].[Na+] (some centres undefined)
Mus musculus [9]
  Max reversal: 98.9%
Cavia porcellus [1]
  ED50: 0.14 µmol/kg
Mus musculus [2]
  EC50: 1.4 µM
Cavia porcellus [10]
  Max reversal: 103.8%

## NC(=O)CCCSCC1O[C@@H]2O[C@@H]3C(CSCCCC(N)=O)O[C@H](O[C@@H]4C(CSCCCC(N)=O)O[C@H](O[C@@H]5C(CSCCCC(N)=O)O[C@H](O[C@@H]6C(CSCCCC(N)=O)O[C@H](O[C@@H]7C(CSCCCC(N)=O)O[C@H](O[C@@H]8C(CSCCCC(N)=O)O[C@H](O[C@@H]9C(CSCCCC(N)=O)O[C@H](O[C@H]1C(O)C2O)C(O)C9O)C(O)C8O)C(O)C7O)C(O)C6O)C(O)C5O)C(O)C4O)C(O)C3O (some centres undefined)
Cavia porcellus [1]
  ED50: 0.58 µmol/kg
Mus musculus [2]
  EC50: 5 µM
Cavia porcellus [11]
  Max reversal: 94.2%
Mus musculus [12]
  Max reversal: 85.4%

## O=C([O-])c1ccccc1SCC1O[C@@H]2O[C@@H]3C(CO)O[C@H](O[C@@H]4C(CO)O[C@H](O[C@@H]5C(CO)O[C@H](O[C@@H]6C(CO)O[C@H](O[C@@H]7C(CO)O[C@H](O[C@@H]8C(CO)O[C@H](O[C@@H]9C(CO)O[C@H](O[C@H]1C(O)C2O)C(O)C9O)C(O)C8O)C(O)C7O)C(O)C6O)C(O)C5O)C(O)C4O)C(O)C3O.[Na+] (some centres undefined)
Cavia porcellus [1]
  ED50: 1.3 µmol/kg
Mus musculus [2]
  EC50: 97.6 µM
Cavia porcellus [13]
  Max reversal: 93%
Mus musculus [14]
  Max reversal: 86.3%

## OCC1O[C@@H]2O[C@@H]3C(CO)O[C@H](O[C@@H]4C(CO)O[C@H](O[C@@H]5C(CO)O[C@H](O[C@@H]6C(CO)O[C@H](O[C@@H]7C(CO)O[C@H](O[C@@H]8C(CO)O[C@H](O[C@@H]9C(CO)O[C@H](O[C@H]1C(O)C2O)C(O)C9O)C(O)C8O)C(O)C7O)C(O)C6O)C(O)C5O)C(O)C4O)C(O)C3O (some centres undefined)
Cavia porcellus [1]
  ED50: 4 µmol/kg
Mus musculus [2]
  EC50: 34.6 µM
Mus musculus [15]
  Max reversal: 94.1%
Cavia porcellus [16]
  Max reversal: 104.7%

## O=S(=O)([O-])CSCC1O[C@@H]2O[C@@H]3C(CSCS(=O)(=O)[O-])O[C@H](O[C@@H]4C(CSCS(=O)(=O)[O-])O[C@H](O[C@@H]5C(CSCS(=O)(=O)[O-])O[C@H](O[C@@H]6C(CSCS(=O)(=O)[O-])O[C@H](O[C@@H]7C(CSCS(=O)(=O)[O-])O[C@H](O[C@@H]8C(CSCS(=O)(=O)[O-])O[C@H](O[C@@H]9C(CSCS(=O)(=O)[O-])O[C@H](O[C@H]1C(O)C2O)C(O)C9O)C(O)C8O)C(O)C7O)C(O)C6O)C(O)C5O)C(O)C4O)C(O)C3O.[Na+].[Na+].[Na+].[Na+].[Na+].[Na+].[Na+].[Na+] (some centres undefined)
Cavia porcellus [1]
  ED50: 0.06 µmol/kg
Mus musculus [2]
  EC50: 0.36 µM
Mus musculus [17]
  Max reversal: 101.4%
Cavia porcellus [18]
  Max reversal: 106.5%

## O=C([O-])CSCC1O[C@@H]2O[C@@H]3C(CSCC(=O)[O-])O[C@H](O[C@@H]4C(CSCC(=O)[O-])O[C@H](O[C@@H]5C(CSCC(=O)[O-])O[C@@H](O[C@@H]6C(CSCC(=O)[O-])O[C@H](O[C@@H]7C(CSCC(=O)[O-])O[C@H](O[C@@H]8C(CSCC(=O)[O-])O[C@H](O[C@H]1C(O)C2O)C(O)C8O)C(O)C7O)C(O)C6O)C(O)C5O)C(O)C4O)C(O)C3O.[Na+].[Na+].[Na+].[Na+].[Na+].[Na+].[Na+] (some centres undefined)
Cavia porcellus [1]
  ED50: 0.93 µmol/kg
Mus musculus [2]
  EC50: 6.5 µM
Mus musculus [7]
  Max reversal: 97.3%
Cavia porcellus [19]
  Max reversal: 89.6%

## O=C([O-])c1ccc(SCC2O[C@@H]3O[C@@H]4C(CO)O[C@H](O[C@@H]5C(CO)O[C@H](O[C@@H]6C(CO)O[C@H](O[C@@H]7C(CO)O[C@H](O[C@@H]8C(CO)O[C@H](O[C@@H]9C(CO)O[C@H](O[C@@H]%10C(CO)O[C@H](O[C@H]2C(O)C3O)C(O)C%10O)C(O)C9O)C(O)C8O)C(O)C7O)C(O)C6O)C(O)C5O)C(O)C4O)cc1.[Na+] (some centres undefined)
Cavia porcellus [1]
  ED50: 0.94 µmol/kg
Mus musculus [2]
  EC50: 50.3 µM
Cavia porcellus [20]
  Max reversal: 102.4%
Mus musculus [21]
  Max reversal: 94.7%

## CN(C)C(=O)Oc1cccc([N+](C)(C)C)c1.CN1[C@@H]2CC[C@H]1C[C@H](OC(=O)C(CO)c1ccccc1)C2.[Br-] (some centres undefined)
Felis catus [22]
  Increase: -7.2%
Felis catus [23]
  HR: -7.1 beats min-1
Felis catus [24]
  BP: 17.7 mmHg
Felis catus [25]
  Decrease: -64.8%
